# The source made the active and inactive calls. The calls are words filed in the database; no cut-off is given here.
# Columns and labels:
# [1] = tested on: Mycobacterium tuberculosis; assay: Antimycobacterial activity against Mycobacterium tuberculosis H37Ra by microplate alamar blue assay; assay type: functional
# Method in brief: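 Growth inhibition of M. tuberculosis H37Ra in the Microplate Alamar Blue Assay. MIC read-out, with isoniazid and kanamycin sulfate as standard drugs.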
# Plasmodium falciparum = assay: Antimalarial activity against multidrug-resistant Plasmodium falciparum K1; assay type: functional, organism-based
# Method in brief: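 Multidrug-resistant P. falciparum K1 kept in continuous culture (Trager–Jensen). In vitro activity measured by the microculture radioisotope technique (Desjardins). IC50 read-out, with chloroquine diphosphate as the standard.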
# Candida albicans = assay: Antifungal activity against Candida albicans; assay type: functional, organism-based
# Method in brief: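 Candida albicans growth inhibition measured by a colorimetric method. IC50 read-out, with amphotericin B as the standard drug.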
smiles,measurement,setting,value
C/C=C/CC[C@@H]1Cc2cc(O)c(C/C=C/C)c(O)c2C(=O)O1,MIC,[1],50 µg/mL
same,Activity,Plasmodium falciparum,inactive
same,Activity,Candida albicans,inactive
NNC(=O)c1ccncc1 [ISONIAZID],MIC,[1],0.05 µg/mL
NC[C@H]1O[C@H](O[C@H]2[C@H](O)[C@@H](O[C@H]3O[C@H](CO)[C@@H](O)[C@H](N)[C@H]3O)[C@H](N)C[C@@H]2N)[C@H](O)[C@@H](O)[C@@H]1O.O=S(=O)(O)O [KANAMYCIN SULFATE],MIC,[1],2.5 µg/mL
C/C=C/CC[C@@H]1Cc2cc(O)c(CCCC)c(O)c2C(=O)O1,MIC,[1],25 µg/mL
same,IC50,Plasmodium falciparum,4.7 µg/mL
same,IC50,Candida albicans,19 µg/mL
C[C@@H]1[C@H](O)[C@@H](C)/C=C/C=C/C=C/C=C/C=C/C=C/C=C/[C@H](O[C@@H]2O[C@H](C)[C@@H](O)[C@H](N)[C@@H]2O)C[C@@H]2O[C@](O)(C[C@@H](O)C[C@@H](O)[C@H](O)CC[C@@H](O)C[C@@H](O)CC(=O)O[C@H]1C)C[C@H](O)[C@H]2C(=O)O [AMPHOTERICIN B],IC50,Candida albicans,0.01 µg/mL
CCCCC[C@@H]1Cc2cc(O)c(CCCC)c(O)c2C(=O)O1,Activity,[1],inactive
same,IC50,Plasmodium falciparum,2.6 µg/mL
same,IC50,Candida albicans,33 µg/mL
